Measurements published in ChEMBL document CHEMBL4477166, “18β-Glycyrrhetinic Acid Derivatives Possessing a Trihydroxylated A Ring Are Potent Gram-Positive Antibacterial Agents” (2016).
In brackets after ≈: the same amount, converted by molar mass. Activity calls are given as the source filed them. The calls are words filed in the database; no cut-off is given here.

Assays:
[1] = system: Bacillus subtilis; assay: Reduction in mmD expression in Bacillus subtilis ATCC 6051 at 0.5 times MIC by qRT-PCR analysis relative to control; type: functional, organism-based
Procedure, shortened: (§1)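 Bacteria were grown in broth with compound at 0.5 × MIC or vehicle to exponential phase (OD620 = 0.4) and then pelleted. Total RNA was reverse-transcribed, and SYBR-based real-time PCR was run against housekeeping genes. Relative expression versus control was calculated by 2^−ΔΔCT. Mean ± SEM, n = 3, significance at p < 0.05.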

[2] = system: Staphylococcus aureus; assay: Inhibition of seaR expression in methicillin-resistant Staphylococcus aureus at 0.5 times MIC by qRT-PCR analysis relative to control; type: functional, organism-based
Procedure, shortened: (§2)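 MRSA grown in broth containing either 0.5 × MIC of test compound or vehicle alone. Cells harvested at exponential phase (OD₆₂₀ = 0.4). Total RNA reverse-transcribed, then SYBR-based real-time PCR run. Relative expression computed by the 2^−ΔΔCT method against the vehicle control or the parent-acid-treated group. Mean ± SEM, n = 3; significance set at p < 0.05.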

[3] = system: Bacillus subtilis; assay: Upregulation of yqhB expression in Bacillus subtilis ATCC 6051 at 0.5 times MIC by qRT-PCR analysis relative to control; type: functional, organism-based; procedure, shortened: as §1
[4] = system: Staphylococcus aureus; assay: Upregulation of seaR expression in Staphylococcus aureus ATCC 25923 at 0.5 times MIC by qRT-PCR analysis relative to control; type: functional, organism-based; procedure, shortened: as §1
[5] = system: Staphylococcus aureus; assay: Antibacterial activity against Staphylococcus aureus ATCC 25923 by microdilution assay; type: functional
Procedure, shortened: (§3)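 Turbidimetric broth microdilution. Log-phase cells were washed and resuspended in broth (LB at 37 °C for B. subtilis and S. aureus; oat bran broth at 28 °C for S. scabies) and seeded at 1 × 10⁵ CFU/mL. Twofold serial dilutions were made with DMSO ≤1% (v/v). A620 was read, then plates were incubated with vigorous shaking. MIC was the lowest concentration with no apparent growth versus vehicle-only medium without cells. Run in triplicate.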

[6] = system: Bacillus subtilis; assay: Antibacterial activity against Bacillus subtilis ATCC 6051 by microdilution assay; type: functional; procedure, shortened: as §3
[7] = system: Staphylococcus aureus; assay: Upregulation of hla expression in Staphylococcus aureus ATCC 25923 at 0.5 times MIC by qRT-PCR analysis relative to control; type: functional, organism-based; procedure, shortened: as §1
[8] = system: Bacillus subtilis; assay: Upregulation of yhdT expression in Bacillus subtilis ATCC 6051 at 0.5 times MIC by qRT-PCR analysis relative to control; type: functional, organism-based; procedure, shortened: as §1
[9] = system: Staphylococcus aureus; assay: Reduction in narG expression in Staphylococcus aureus ATCC 25923 at 0.5 times MIC by qRT-PCR analysis relative to control; type: functional, organism-based; procedure, shortened: as §1
[10] = system: Streptomyces scabiei; assay: Reduction in p450 expression in Streptomyces scabiei CGMCC4.7610246 at 0.5 times MIC by qRT-PCR analysis relative to control; type: functional, organism-based; procedure, shortened: as §1
[11] = system: Staphylococcus aureus; assay: Reduction in narG expression in methicillin-resistant Staphylococcus aureus at 0.5 times MIC by qRT-PCR analysis relative to control; type: functional, organism-based; procedure, shortened: as §2
[12] = system: Pseudomonas aeruginosa; assay: Antibacterial activity against multi-drug resistant Pseudomonas aeruginosa at 100 uM measured after 5 to 6 hrs by microdilution assay; type: functional, organism-based
Procedure, shortened: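 Log-phase cells seeded at 1 × 10⁵ CFU/mL. Single-dose screen at 100 μM, with DMSO cosolvent at most 1% v/v. Growth measured turbidimetrically at 620 nm, before and after incubation with vigorous shaking.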

[13] = system: Streptomyces scabiei; assay: Antibacterial activity against Streptomyces scabiei CGMCC4.7610246 by microdilution assay; type: functional; procedure, shortened: as §3
[14] = system: Pseudomonas aeruginosa; assay: Antibacterial activity against Pseudomonas aeruginosa at 100 uM measured after 5 to 6 hrs by microdilution assay; type: functional, organism-based
[15] = system: Staphylococcus aureus; assay: Antibacterial activity against methicillin-resistant Staphylococcus aureus by microdilution assay; type: functional
Procedure, shortened: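 Log-phase cells seeded at 1 × 10⁵ CFU/mL. Twofold serial dilutions made in broth with DMSO cosolvent, at most 1% v/v. Turbidity read at 620 nm before and after incubation with vigorous shaking. MIC is the lowest concentration with no apparent growth versus the medium-plus-vehicle control. Run in triplicate.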

[16] = system: Escherichia coli; assay: Antibacterial activity against Escherichia coli at 100 uM measured after 5 to 6 hrs by microdilution assay; type: functional, organism-based
[17] = system: Staphylococcus aureus; assay: Inhibition of hla expression in methicillin-resistant Staphylococcus aureus at 0.5 times MIC by qRT-PCR analysis relative to control; type: functional, organism-based; procedure, shortened: as §2
[18] = system: Staphylococcus aureus; assay: Effect on lytM expression in Staphylococcus aureus ATCC 25923 at 0.5 times MIC by qRT-PCR analysis; type: functional, organism-based; procedure, shortened: as §1
[19] = system: Bacillus thuringiensis; assay: Antibacterial activity against Bacillus thuringiensis measured after 5 to 6 hrs by microdilution titre technique; type: functional
[20] = system: Escherichia coli; assay: Antibacterial activity against Escherichia coli measured after 5 to 6 hrs by microdilution titre technique; type: functional
[21] = system: Escherichia coli; assay: Antibacterial activity against Escherichia coli ATCC 25922 measured after overnight incubation by microplate dilution assay; type: functional
[22] = system: Bacillus subtilis; assay: Antibacterial activity against Bacillus subtilis ATCC 6051 at 0.5 times MIC by time-kill analysis; type: functional, organism-based
Procedure, shortened: (§4)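 Time-kill in LB at 37 °C. B. subtilis or S. aureus suspensions were set at 5 × 10⁵ CFU/mL and exposed to 0.5×, 1×, 2× and 4× MIC alongside negative and positive controls. Samples of 1 mL were taken at 0, 2, 4, 6, 8, 12 and 24 h, serially diluted and plated for viable counts, and survival was calculated. Three repeats.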

[23] = system: Staphylococcus aureus; assay: Antibacterial activity against Staphylococcus aureus ATCC 25923 at 0.5 times MIC by time-kill analysis; type: functional, organism-based; procedure, shortened: as §4
[24] = system: Streptomyces scabiei; assay: Reduction in murX expression in Streptomyces scabiei CGMCC4.7610246 at 0.5 times MIC by qRT-PCR analysis relative to control; type: functional, organism-based; procedure, shortened: as §1
[25] = system: Streptomyces scabiei; assay: Antibacterial activity against Streptomyces scabiei CGMCC4.7610246 at 0.5 times MIC by time-kill analysis; type: functional, organism-based
Procedure, shortened: (§5)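 Killing kinetics for S. scabies in oat bran broth at 28 °C, starting at 5 × 10⁵ CFU/mL. Exposure was 0.5×, 1×, 2× or 4× MIC, with negative and positive controls. Samples of 1 mL were withdrawn at 0, 4, 8, 16, 24 and 36 h, serially diluted and plated, and survival was calculated from colony counts. Performed in triplicate.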

[26] = system: Bacillus subtilis; assay: Antibacterial activity against Bacillus subtilis ATCC 6051 by time-kill analysis; type: functional, organism-based; procedure, shortened: as §4
[27] = system: Staphylococcus aureus; assay: Antibacterial activity against Staphylococcus aureus ATCC 25923 by time-kill analysis; type: functional, organism-based; procedure, shortened: as §4
[28] = system: Streptomyces scabiei; assay: Antibacterial activity against Streptomyces scabiei CGMCC4.7610246 by time-kill analysis; type: functional, organism-based; procedure, shortened: as §5

Row | SMILES | MIC [5] | MIC [6] | Activity [10] | Activity [12] | MIC [13] | Activity [14] | MIC [15] | Activity [16] | MIC [19] | MIC [20] | also measured
1 | CC1(C)[C@@H](O)CC[C@]2(C)[C@H]3C(=O)C=C4[C@@H]5C[C@@](C)(C(=O)O)CC[C@]5(C)CC[C@@]4(C)[C@]3(C)CC[C@@H]12 [ENOXOLONE] | > 50 µg/mL | > 50 µg/mL | Active | inactive | > 50 µg/mL | inactive | > 50 µg/mL | inactive | – | – | Activity [1]: inactive; inhibition [2]: Active; Activity [3]: Active; Activity [4]: Active; Activity [7]: Active; Activity [8]: Active; Activity [9]: inactive; Activity [11]: inactive; inhibition [17]: Active; Activity [18]: inactive
2 | CC1(C)CC[C@]2(C(=O)O)CC[C@]3(C)C(=CC[C@@H]4[C@@]5(C)C[C@@H](O)[C@H](O)C(C)(C)[C@@H]5CC[C@]43C)[C@@H]2C1 [MASLINIC ACID] | – | – | – | – | – | – | – | – | 0.9 µg/mL (≈ 1.9 µM) | 3.9 µg/mL (≈ 8.25 µM) | –
3 | CC1(C)CC[C@H](O)[C@]2(C)[C@H]3CC=C4[C@@H]5C[C@@](C)(C(=O)O)CC[C@]5(C)CC[C@@]4(C)[C@]3(C)CC[C@@H]12 | – | – | – | – | – | – | – | – | – | – | MIC [21]: > 250 µg/mL
4 | CC1(C)[C@@H](O)[C@@H](O)[C@H](O)[C@]2(C)[C@H]3CC=C4[C@@H]5C[C@@](C)(C(=O)OCc6ccccc6Cl)CC[C@]5(C)CC[C@@]4(C)[C@]3(C)CC[C@@H]12 | > 50 µg/mL | > 50 µg/mL | – | inactive | > 50 µg/mL | inactive | > 50 µg/mL | inactive | – | – | –
5 | COC(=O)[C@@]1(C)CC[C@]2(C)CC[C@]3(C)C(=CC[C@@H]4[C@@]5(C)[C@@H](O)[C@H](O)[C@H](O)C(C)(C)[C@@H]5CC[C@]43C)[C@@H]2C1 | 2 µg/mL (≈ 3.98 µM) | 4 µg/mL (≈ 7.96 µM) | Active | inactive | 1 µg/mL (≈ 1.99 µM) | inactive | > 32 µg/mL | inactive | – | – | Activity [22]: inactive; Activity [23]: inactive; Activity [24]: Active; Activity [25]: inactive; Activity [26]: Dose-dependent effect; Activity [27]: Dose-dependent effect; Activity [28]: Dose-dependent effect
6 | CC1(C)CC[C@]2(C(=O)O)CC[C@]3(C)C(=CC[C@@H]4[C@@]5(C)CC[C@H](O)C(C)(C)[C@@H]5CC[C@]43C)[C@@H]2C1 [OLEANOLIC_ACID] | – | – | – | – | – | – | – | – | 1.9 µg/mL (≈ 4.16 µM) | 7.8 µg/mL (≈ 17.1 µM) | –
